FID counter = displaces DNA intercalator in HCV helicase counter-screen; DNA fluorescent intercalator displacement, fluorescence; inhibition, % at 7.9 µM; hit rate 0.17% among 290,000; AID 1845; in the data active means inhibition above about 37%;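 further: 0% = vehicle and 100% = reference compound; higher means more ethidium bromide displaced from hairpin DNA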
MEKK3 PB1 HTS = raises or lowers MEK5 binding to the human MEKK3 PB1 domain | hit rate 1.4% among 290,000 | AID 1529 | bead-based flow cytometry, Alexa488-MEK5 binding to MEKK3; actives lie on both sides; 0 = blocked by unlabeled MEK5, 100 = vehicle | Q99759 | binding response (% of control), % at 10 µM;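 active means binding response more than 3 SD above or below the average of its plate-row segment, actives on both sides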;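 further: Alexa488 bead fluorescence after subtracting the streptavidin-only scavenger bead signal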
Target sequence (Q99759 whole entry, looked up, the tested form may be a part): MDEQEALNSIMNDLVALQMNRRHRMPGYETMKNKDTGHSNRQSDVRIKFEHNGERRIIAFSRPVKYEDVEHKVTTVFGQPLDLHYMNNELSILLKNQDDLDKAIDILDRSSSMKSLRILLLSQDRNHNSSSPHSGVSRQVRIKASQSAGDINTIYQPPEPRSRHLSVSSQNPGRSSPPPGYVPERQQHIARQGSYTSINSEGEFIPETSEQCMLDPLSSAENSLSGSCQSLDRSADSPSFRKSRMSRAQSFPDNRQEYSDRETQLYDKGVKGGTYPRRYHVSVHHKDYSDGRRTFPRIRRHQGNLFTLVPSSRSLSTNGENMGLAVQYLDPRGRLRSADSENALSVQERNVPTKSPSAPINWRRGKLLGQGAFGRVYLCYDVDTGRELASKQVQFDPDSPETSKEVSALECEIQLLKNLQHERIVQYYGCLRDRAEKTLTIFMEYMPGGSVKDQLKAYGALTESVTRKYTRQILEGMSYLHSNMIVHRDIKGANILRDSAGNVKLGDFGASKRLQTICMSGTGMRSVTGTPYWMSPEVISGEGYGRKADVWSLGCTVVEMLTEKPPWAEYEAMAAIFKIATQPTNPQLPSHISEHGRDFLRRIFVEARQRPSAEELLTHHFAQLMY
T cruzi inh = T. cruzi replication inhibition; AID 1885; hit rate 1.4% among 300,000; inhibition, % (no concentration beside the values); T. cruzi beta-gal in NIH3T3, luminescence, 90 h;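 active means mean inhibition across valid replicates above about 55%, limit read from the data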;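 further: signal also drops with host cell toxicity which is not excluded here; 0% = plate median of DMSO wells and 100% = zero luminescence signal; higher percent means less beta-gal luminescence so fewer parasites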
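System: mouse NIH/3T3 fibroblasts infected with β-gal-expressing T. cruzi Tulahuen C4 / Input: NIH/3T3 cells, 5,000 per well / Buffer or medium: Low-serum DMEM with 2% FBS / Probe or stimulus: 5000 reporter trypomastigotes per well / Schedule: ≥90 h infection period, 3 h prior cell attachment / Measured by: GalScreen luminescence, 60 min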
MEKK2mut PB1 HTS = signal of MEK5 binding to mutant human MEKK2 PB1 domain | bead flow cytometry, Alexa488-MEK5 binding to MEKK2 mutant | percent response, % at 10 µM | hit rate 0.35% among 290,000 | AID 1530; in the data active means percent response above about 24%, passing the limit was not always enough
MEKK2 WT-MEK5 = raises or lowers MEK5 binding to wildtype human MEKK2 PB1 domain; bead flow cytometry, Alexa488-MEK5 binding to MEKK2 WT; actives lie on both sides; Q9Y2U5; binding response (% of control), % at 10 µM; AID 1531; hit rate 1.1% among 290,000; in the data active means binding response below about 67% or above about 130%
NS3 helicase inh = HCV NS3 helicase inhibition; NS3 helicase DNA unwinding, Cy5 molecular beacon fluorescence; inhibition, % at 10.9 µM; hit rate 0.56% among 290,000; AID 1800;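 active means inhibition above the mean of all tested compounds plus 3 SD, set per campaign, cut at about 35% in these data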;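 further: 0% = DMSO wells and 100% = thioflavine S control wells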
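Material: hepatitis C virus NS3 helicase domain fragment enzyme; measured by: Cy5 fluorescence, 0 and 60 min reads; control set: DMSO and thioflavine S; incubation: 60 min unwinding reaction at 25 °C after ATP addition; read-out basis: % inhibition from 60/0 min fluorescence ratio, DMSO 0%, thioflavine S 100%; repeats: singlicate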
MEKK2wt confirm = raises or lowers MEK5 binding to wildtype human MEKK2, retest; shares compounds with MEKK3 PB1 HTS; bead flow cytometry, Alexa488-MEK5 binding to MEKK2 WT; actives lie on both sides; binding response (% of control), % at 10 µM; hit rate 2.4% among 5,900; AID 1892; in the data active means binding response below about 16% or above about 210%; inactive means in between
MEKK2mut-MEK5 = signal of MEK5 binding to mutant human MEKK2, retest | bead flow cytometry, Alexa488-MEK5 binding to MEKK2 mutant | percent response, % at 10 µM | shares compounds with MEKK3 PB1 HTS | hit rate 2% among 5,900; in the data active means percent response mostly above about 71%, no sharp cut-off; inactive means mostly below about 38%;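 further: higher means compound restores mutant binding toward wildtype level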
MEKK3-MEK5 inh = MEKK3-MEK5 PB1 inhibition, single concentration confirmation | shares compounds with MEKK3 PB1 HTS | bead flow cytometry, Alexa488-MEK5 binding to MEKK3; hits give low values | binding response (% of control), % at 10 µM | hit rate 1.8% among 5,900;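 active means binding response below 72% of control, or above a set upper limit, though filed actives all read lower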;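 further: 100% = DMSO only wells and 0% = binding blocked by excess unlabeled MEK5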
* hit, by the source's call; · = not tested or not shown; [ ] = another dose, or the depositor's remark. The list is not random: actives were taken first. Their share in the collection is about 4.1%.

SMILES	FID counter	MEKK3 PB1 HTS	T cruzi inh	MEKK2mut PB1 HTS	MEKK2 WT-MEK5	NS3 helicase inh	MEKK2wt confirm	MEKK2mut-MEK5	MEKK3-MEK5 inh
C#CCOCCOCCOCCNc1nc(N2CCN(C(=O)[C@H](Cc3cc4ccccc4[nH]3)n3cc([C@@H](N)C(C)CC)nn3)CC2)nc(N2CCN(C(=O)[C@H](Cc3cc4ccccc4[nH]3)n3cc([C@@H](N)Cc4ccc(O)cc4)nn3)CC2)n1 (stereo partly specified)	41*	111	5	162*	313*	-43	266*	104*	110
Cc1ccc(C)c(OCC(=O)Nc2ccc(S(=O)(=O)Nc3ccccn3)cc2)c1	-24	134*	0	-1	102	9	108	4	105
O=C(NC(Cc1c[nH]c2ccccc12)C(=O)Nc1ccc(F)cc1)c1cccs1 (stereo unspecified)	2	128*	-9	3	106	-2	97	-1	98
C(=C\c1ccccc1)/CN1CCN(C(c2ccccc2)c2ccccc2)CC1	1	109	-2	14	165*	-53	162	24	103
CC(C)Oc1cccc(C(=O)NC(=S)Nc2ccc(N3CCN(C)CC3)cc2)c1	20	24*[inhibitor]	17	-37	48	-43	144	38	110
CCCCNC(=S)N/N=C1\C(=O)c2cccc3cccc1c23	-2	71*[inhibitor]	27	-5	74	3	97	-3	97
Fc1ccc(-n2c(-c3cccs3)nc3nc4ccccc4nc32)cc1	-3	134*	5	0	100	10	99	0	100
CCC(c1nc2ccccc2c(=O)n1CCCn1ccnc1)N1C(=O)c2ccccc2C1=O (stereo unspecified)	0	77*[inhibitor]	8	-12	85	-18	101	-2	103
COc1ccc(C(=O)CSc2nc(-c3ccccn3)nc(C)c2Cl)cc1	-16	128*	7	23	114	9	107	6	104
COc1ccc(C(=O)Nc2ccc(N3CCCC3)cc2)cc1Br	-2	107	8	10	113	-25	·	·	·
CC(C)C(=O)Nc1ccc(N2CCCC2)c(Cl)c1	-4	151*	0	3	123	-7	102	-1	99
COc1cc(C)ccc1OCCOCCOc1cc(C)c(C)cc1Br	-13	134*	15	0	106	-4	104	10	103
CCC(C)(C)c1ccc(OCCCC[n+]2ccccc2)c(C(C)(C)CC)c1	27	109	58*	41	185*	-52	199	65	110
O=C(O)C1CC(=O)N(c2ccc(OCc3ccccc3)cc2)C1 (stereo unspecified)	-11	72*[inhibitor]	-26	-3	76	-2	103	-1	101
Cc1ccc(OCCC(=O)Nc2ccc(C)c(F)c2)cc1	-2	100	13	-5	102	2	·	·	·
COc1cccc(CN2CCCCC2C(=O)O)c1 (stereo unspecified)	-2	40*[inhibitor]	0	-26	60	3	98	3	98
Cc1ccccc1Nc1c(-c2cccnc2)nc2ccc(Br)cn12	-28	99	33	-7	87	-10	·	·	·
CCN(CC)c1ccc(/C=N/OCC(=O)Nc2cccc(C)c2)cc1	-16	104	-32	52	61*[inhibitor]	-7	95	-8	99
Cc1ccc(-c2nnn(CC(=O)NC3CCN(Cc4ccccc4)CC3)n2)cc1	2	71*[inhibitor]	66*	1	111	0	110	0	105
Cn1c(CNC(=O)CCNC(=O)c2cccc(Cl)c2)cc(=O)n(C)c1=O	-8	100	-1	0	100	4	·	·	·
CS(=O)(=O)c1ncc(Cl)c(C(=O)Nc2ccc(N3CCOCC3)cc2)n1	3	·	42	·	·	1	·	·	·
CCN(CC)c1ccc(NC(=O)CCCOc2cccc(C)c2)cc1	3	96	9	-10	90	-6	·	·	·
NC(=O)CSc1nnc(Cc2ccc3c(c2)OCO3)o1	0	143*	-8	6	124	1	1.0*[inhibitor]	-29	2.0*
O=C(NCc1cccc(C(F)(F)F)c1)c1ccc(=O)[nH]c1	-5	102	-2	-3	96	-5	·	·	·
CC(OC(=O)CN1C(=O)c2ccccc2C1=O)C(=O)NC1CCCCC1C (stereo unspecified)	·	·	-4	·	·	·	·	·	·
SMILES	FID counter	MEKK3 PB1 HTS	T cruzi inh	MEKK2mut PB1 HTS	MEKK2 WT-MEK5	NS3 helicase inh	MEKK2wt confirm	MEKK2mut-MEK5	MEKK3-MEK5 inh
O=C1COc2ccc(C(=O)COC(=O)Cc3ccc(F)cc3)cc2N1	·	·	-16	·	·	·	·	·	·
C(=N\N(Cc1ccccc1)c1ccccc1)/c1cccnc1	-21	108	24	-2	105	-9	·	·	·
COc1cccc(/C=N/NC(=O)NC23CC4CC(CC(C4)C2)C3)c1O	·	·	-6	·	·	·	·	·	·
O=C(COc1ccc(Cl)cc1)Nc1ncc([N+](=O)[O-])s1	17	99	-4	-6	95	12	·	·	·
CN1CCN(CC(=O)Nc2nc(-c3c[nH]c4ccccc34)cs2)CC1	18	102	-17	29	145*	-38	161	45	93
CN(C)S(=O)(=O)c1cccc(NC(=O)CN2C(=O)C3C4C=CC(C4)C3C2=O)c1 (stereo unspecified)	-4	104	6	1	110	6	·	·	·
COc1cc(OC)c(C(=O)OCC(=O)NCCc2ccccc2)cc1OC	-20	102	-8	-2	104	6	·	·	·
CCCCOc1ccc(C(O)(CCC)CCN2CCOCC2)cc1 (stereo unspecified)	5	103	-13	2	110	-12	·	·	·
Cc1ccc(Cl)cc1N1CCN(C(=O)CSc2ccsc2[N+](=O)[O-])CC1	1	133*	44	0	102	11	94	-7	95
O=[N+]([O-])c1ccc(CN2CCN(c3ccccc3)CC2)o1	4	122*	36	16	128	1	103	4	104
Cc1c(C)n2c(SCC(=O)N3CCCCC3)nnc2[nH]c1=O	·	·	-8	·	·	·	·	·	·

Source: PubChem BioAssay
